Only some compounds are listed: those with a hit (about 2.3% of all), similar ones and a draw of the others.
TRPC6 act = activates the mouse TRPC6 cation channel. B-score at 10 µM. 310,000 tested, 0.13% active. HEK293-TRPC6 membrane potential dye fluorescence; hits give high values. AID 2550;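 active means B-score of the integrated fluorescence ratio above library mean plus 3 SD, and starting fluorescence ratio within library mean plus 5 SD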;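 further: higher score means more depolarization so channel activation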
TRPC4 agonist = TRPC4 (mouse) channel activation. HEK293 TRPC4beta/mu-opioid, Fluo4 calcium fluorescence; hits give high values. B-score at 10 µM. 310,000 tested, 0.49% active;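 active means B-score above 5 SD of library B-scores, and initial fluorescence ratio not above library mean plus 5 SD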;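 further: positive B-score marks a calcium rise read as TRPC4 activation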
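Test system: HEK293 cells stably co-expressing mouse TRPC4beta and mu-opioid receptor | Schedule: Fluo4 dye loading 45 min at room temperature, 110 s recording | Measured by: Kinetic Fluo4 calcium fluorescence, 5 s baseline at 1 Hz | Evaluation: B score of integrated ratio | Controls: Buffer (low) and maximal DAMGO (high)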
TRPC6 inhibitor = mouse TRPC6 channel inhibition; HEK293-TRPC6, membrane potential dye, ACh-evoked depolarization; hits give low values; B-score at 10 µM; 310,000 tested, 1.1% active;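 active means B-score under library mean minus 3 SD, initial fluorescence not abnormally high, positive integrated signal ratio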;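 further: B-score derived from integrated fluorescence ratio over the kinetic read; more negative B-score means stronger inhibition of depolarization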
TRPC4 inh = inhibitors of mouse TRPC4 channel. HEK293 TRPC4beta/mu-opioid, DAMGO-evoked Fluo4 calcium flux; hits give low values. 300,000 tested, 0.39% active. AID 2247. B-score at 10 µM;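 active means B-score over 3 SD under the library average, no early fluorescence shift, positive overall ratio signal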
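Assay system – HEK293 line stably carrying TRPC4beta and mu-opioid receptor · Doses – single dose · Detection – Fluo4 calcium-dye fluorescence, kinetic read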
TRPC4 potent = allosteric potentiators of mouse TRPC4 channel; HEK293 TRPC4beta/mu-opioid, DAMGO EC20, Fluo-4 Ca2+ flux; hits give high values; 310,000 tested, 0.42% active; Q9QUQ5; B-score at 10 µM;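 active means B-score of calcium response area above 5 SD of library B-scores, with initial fluorescence ratio within 5 SD of library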
Each line names hits and unclear results; the compound was inactive in the other large screens.

Cc1ccc(C2(CCN)CCOC(C(C)C)C2)cc1 (stereo not given)	none
Fc1ccc(CN2CCC(Cc3ccccc3)CC2)cc1F	TRPC4 inh -6
Cc1cccc(Nc2nc(NCCCN3CCOCC3)nc(N)c2[N+](=O)[O-])c1	TRPC4 inh -6
Cc1ccc(N=CC2=C(O)CC(C)(C)CC2=O)nc1	none
Cc1ccc(C(=O)OCCN2CCN(c3ncc(C(F)(F)F)cc3Cl)CC2)cc1	TRPC4 potent 16
COc1ccc(/C=N/NC(=O)C2COc3ccccc3O2)cc1OC (stereo not given)	TRPC4 agonist 150
S=C(NCCCN1CCOCC1)N(Cc1ccccc1)Cc1ccccc1	none
CC1CC(C)CN(CCCNS(=O)(=O)c2ccc3c(c2)oc(=O)n3C)C1 (stereo not given)	TRPC4 agonist 49
CCCCOc1ccc(Cl)cc1Nc1nc(NCCO)nc(N2CCCC2)n1	none
O=C(/C=C/c1ccc(Cl)cc1)N(Cc1ccccc1)C1CCS(=O)(=O)C1 (stereo not given)	TRPC4 potent 20
Cc1ccc(C(=O)NC(=S)NNC(=O)c2ccccc2)cc1	TRPC4 agonist 90
CCN(Cc1ccccc1)S(=O)(=O)c1ccc(C(=O)N(CCCN(C)C)c2nc3cc4c(cc3s2)OCO4)cc1	TRPC4 agonist 45, TRPC4 inh -6
CCn1c(CN2CCN(Cc3ccc(C)cc3)C(CCO)C2)nc2ccccc21 (stereo not given)	TRPC4 agonist 172
O=C(CCCSc1nc2ccccc2[nH]1)NC(c1ccccc1)c1ccccc1	none
c1ccc(CCN(Cc2ccccc2)C2CCN(C3CCCC3)CC2)cc1	none
Cn1ncc(Cl)c1C(=O)N1CCN(C(=O)c2ccco2)CC1	none
CCOC(=O)c1c(S(=O)(=O)NCC(=O)Nc2ccc(F)cc2)c(C)n(C)c1C	none
COc1ccc(/C=C/CN2CCCC(C(=O)c3ccc(OC)c(F)c3)C2)cc1 (stereo not given)	TRPC4 agonist 131
CC(=O)CSc1nnc(-c2ccco2)n1-c1ccccc1	none
COc1c(S(=O)(=O)NCCCn2ccnc2)ccc(Cl)c1Cl	none
CN(CC(=O)Nc1ccc(F)cc1)C(=O)COC(=O)C1CCN(c2ccc(C(F)(F)F)cn2)CC1	TRPC4 inh -5
O=C(NCc1ccncc1)C1CCCN(S(=O)(=O)c2cc(Cl)ccc2Cl)C1 (stereo not given)	none
Cc1ccc(C(=O)NNC(=S)NC(=O)c2ccco2)cc1	TRPC4 agonist 133
Cc1ccc(-c2cn(-c3ccc(SC(F)F)cc3)c3[n+]2CCC3)cc1	none
Cc1ccc(C(C)(C)C)cc1S(=O)(=O)Nc1nc2ccccc2nc1Cl	TRPC4 inh -6
Cc1ccc(S(=O)(=O)N(C)CC(=O)O/N=C(\N)c2cccc(Br)c2)cc1	none
COc1cccc(N2C(=O)C3CCCN3C2c2cccs2)c1 (stereo not given)	TRPC4 agonist 43
COc1cccc(O)c1CN1CCCC(C(=O)c2cccc(C(F)(F)F)c2)C1 (stereo not given)	TRPC4 inh -7
O=C(NCCNC1CCC(c2ccccc2)CC1)c1ccc(F)cc1 (stereo not given)	TRPC4 agonist 61
Cc1ccc(NC(=O)CN2CCc3ccccc3C2)cc1S(=O)(=O)N1CCOCC1	TRPC4 agonist 70, TRPC4 inh -9
Cn1nnc(NC(=S)NC(=O)c2cc(Cl)ccc2Cl)n1	none
COC(=O)c1ccccc1NC(=O)CN1CCC(NC(=O)c2ccc(C)cc2)CC1	none
CC(=O)c1ccc(N2CCN(C(=O)/C=C/c3ccc(S(=O)(=O)NCc4ccco4)cc3)CC2)cc1	TRPC4 potent 12
Cc1nc(-c2cccc(C(F)(F)F)c2)sc1C(=O)O	TRPC4 inh -6
Cc1cc(=O)oc2cc(NC(=S)NCc3ccccn3)ccc12	TRPC4 inh -6
CCc1ccccc1Nc1nc2ccccc2[nH]1	TRPC4 inh -5
COc1ccc(C(CCNCc2ccc(N(C)C)cc2)c2ccccc2)cc1 (stereo not given)	TRPC4 agonist 104
Cc1ccc(/C=C2\SC(N3CCCCC3)=NC2=O)cc1	TRPC4 potent 12
COc1ccc(CNCc2cccc(C)c2)cc1	none
COc1ccccc1N1CCN(C2CCCN(C(=O)c3oc(C)cc3C)C2)CC1 (stereo not given)	TRPC4 agonist 54
O=C(NC(=S)NC1CCCCC1)c1ccc(F)cc1	none

Screening data (PubChem)
